Test results taken from ChEMBL document CHEMBL1817552, “Isolation, identification, and biological evaluation of HIF-1-modulating compounds from Brazilian green propolis” (Bioorg Med Chem, 2011).
Active and inactive are the calls of the source. The rule behind the calls is not given here.

Key:
HEK293 [1] = test: Modulation of HIF1 expressed in HEK293 cells assessed as luciferase activity under hypoxic condition at 50 uM after 24 hrs by luminometer analysis relative to hypoxic control; assay type: cell-based
In short: (§1)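 HEK293 stable clone carrying a luciferase reporter driven by a 68-bp ENO1 hypoxia response element upstream of the SV40 promoter, seeded at 8 × 10^4 cells/well. After 24 h, compound added; 1 h later cells moved to 1% O2 hypoxia for 24 h. Luciferase read by luminometer, expressed as ratio to hypoxic control. Final DMSO 0.5%; triplicate wells.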

HCT-116 [2] = test: Cytotoxicity against human HCT116 cells assessed as cell viability under normoxic condition at 100 uM after 24 hrs by MTT assay; assay type: functional
In short: (§2)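 HCT116 cells seeded at 6.0 × 10^3 cells/well in McCoy's 5A with 10% FBS and antibiotics, grown 24 h, then exposed to compound for 24 h under normoxia (20% O2) or hypoxia (1% O2, 94% N2, 5% CO2, 37 °C). MTT 0.5 mg/mL added for 4 h at 37 °C, cells lysed in DMSO, absorbance read at 570 nm. Final DMSO 1.0% (v/v).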

[3] = Solubility of the compound in dimethylsulfoxide; assay type: physicochemical
HCT-116 [4] = test: Cytotoxicity against human HCT116 cells assessed as cell viability under normoxic condition at 200 uM after 24 hrs by MTT assay; assay type: functional; in short: as §2
[5] = Antiangiogenic activity in 3-day-old embryonated chicken eggs at 300 ng/CAM measured on 7th embryonic day by CAM assay; assay type: functional, Gallus gallus, Egg
HCT-116 [6] = test: Cytotoxicity against human HCT116 cells assessed as cell viability under hypoxic condition at 200 uM after 24 hrs by MTT assay; assay type: functional; in short: as §2
HCT-116 [7] = test: Cytotoxicity against human HCT116 cells assessed as cell viability under hypoxic condition at 200 uM after 7 days by clonogenic assay; assay type: functional
In short: (§3)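 HCT116 cells plated at 3.0 × 10^2 cells per dish and treated 24 h under normoxia (20% O2) or hypoxia (1% O2). On day 7 colonies were washed with PBS, fixed in methanol 30 min at room temperature, stained with Giemsa over 3 h, then counted.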

HCT-116 [8] = test: Cytotoxicity against human HCT116 cells assessed as cell viability under normoxic condition at 200 uM after 7 days by clonogenic assay; assay type: functional; in short: as §3
[9] = Modulation of HIF1 expressed in HEK293 cells assessed as luciferase activity under hypoxic condition after 24 hrs by luminometer analysis; assay type: cell-based; details: HEK293, 24 h
HCT-116 [10] = test: Inhibition of HIF1alpha expression in human HCT116 cells under hypoxic condition after 4 hrs by immunoblotting; assay type: functional, cell-based
In short: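 HCT116 cells at 4 × 10^6 per dish, grown 24 h, then exposed 4 h under hypoxia (1% O2) or normoxia (20% O2). Lysed on ice in Tris/SDS/deoxycholate buffer with protease and phosphatase inhibitors; 120 µg protein per lane on 7% SDS-PAGE. Probed with mouse anti-human HIF-1α (1:500) and β-actin control; HRP secondary, chemiluminescence quantitation.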

[11] = biological target: T1, Hypoxia inducible factors; HIF-1-alpha, HIF-2-alpha (Homo sapiens) (UniProt Q16665+Q99814); test: Inhibition of HIF1-dependent GLUT1 mRNA expression in human HCT116 cells under hypoxic condition at 50 uM after 24 hrs by RT-PCR analysis; assay type: cell-based; details: HCT-116
In short: (§4)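 HCT116 cells seeded at 1 × 10^6 per dish in McCoy's 5A/10% FBS, grown 24 h, then treated 24 h under hypoxia (1% O2) or normoxia. Total RNA extracted directly after treatment. Real-time RT-PCR run as 95 °C 30 s, then 40 cycles of 95 °C 5 s and 60 °C 30 s. Normalized to 18S rRNA, relative expression by 2^-ΔΔCT; mean ± SD.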

[12] = biological target: T1, Hypoxia inducible factors; HIF-1-alpha, HIF-2-alpha (Homo sapiens); test: Inhibition of HIF1-dependent HK2 mRNA expression in human HCT116 cells under hypoxic condition at 50 uM after 24 hrs by RT-PCR analysis; assay type: cell-based; details: HCT-116; in short: as §4
[13] = biological target: T1, Hypoxia inducible factors; HIF-1-alpha, HIF-2-alpha (Homo sapiens); test: Inhibition of HIF1-dependent VEGFA mRNA expression in human HCT116 cells under hypoxic condition at 50 uM after 24 hrs by RT-PCR analysis; assay type: cell-based; details: HCT-116; in short: as §4
HCT-116 [14] = test: Cytotoxicity against human HCT116 cells assessed as cell viability under hypoxic condition at 50 uM after 24 hrs by MTT assay; assay type: functional; in short: as §2
HCT-116 [15] = test: Cytotoxicity against human HCT116 cells assessed as cell viability under normoxic condition at 50 uM after 24 hrs by MTT assay; assay type: functional
HCT-116 [16] = test: Cytotoxicity against human HCT116 cells assessed as cell viability under hypoxic condition at 50 uM after 7 days by clonogenic assay; assay type: functional
HCT-116 [17] = test: Cytotoxicity against human HCT116 cells assessed as cell viability under normoxic condition at 50 uM after 7 days by clonogenic assay; assay type: functional
HCT-116 [18] = test: Cytotoxicity against human HCT116 cells assessed as cell viability under normoxic condition after 24 hrs by MTT assay; assay type: functional, cell-based; details: HCT-116, 24 h; in short: as §2
HEK293 [19] = test: Modulation of HIF1 expressed in HEK293 cells assessed as luciferase activity under hypoxic condition at 30 uM after 24 hrs by luminometer analysis relative to hypoxic control; assay type: cell-based; in short: as §1

For `CC(C)(C)c1cc(/C=C/C(=O)O)cc(C(C)(C)C)c1O`, the Ratio (HEK293 [1]) was 0.77 and the Activity (HCT-116 [2]) was 108.4%.
With `C=C(C)[C@@H]1CC[C@]2(C)CC[C@]3(C)[C@H](CC[C@@H]4[C@@]5(C)CC[C@H](OC(=O)C[C@H](O)CCCCCCCCCCCCC)C(C)(C)[C@@H]5CC[C@]43C)[C@@H]12` the solubility [3] was “Insoluble”.
In the case of `COc1ccc(/C=C/C(=O)O)cc1CC=C(C)C`, the Ratio (HEK293 [1]) is reported as 0.82 and the Activity (HCT-116 [2]) is reported as 95.7%.
`C=CCc1cc(/C=C/C(=O)O)ccc1O` showed a Ratio (HEK293 [1]) of 0.9 and an Activity (HCT-116 [2]) of 98.4%.
Work on `O=C(O)/C=C/c1ccc(OC(=O)CCc2ccccc2)cc1` yielded a Ratio (HEK293 [1]) of 1.08.
With `CC(C)=CCc1cc(/C=C/C(=O)O)cc(CC=C(C)C)c1O` [ARTEPILLIN] the Ratio (HEK293 [1]) was 1.09, the Activity (HCT-116 [4]) was 53.3% and the “inhibition (INH)” value [5] was 80.9%.
`CC(C)=CCc1cc(/C=C/C(=O)O)ccc1OC(=O)CCc1ccccc1` [BACCHARIN] showed an Activity (HCT-116 [6]) of 69.4%, a Ratio (HEK293 [1]) of 0.52 and an Activity (HCT-116 [4]) of 58.2%. The Activity (HCT-116 [7]) was 74%, the Activity (HCT-116 [8]) was 74.8% and the IC50 [9] was 77.4 µM. For the same compound, the inhibition (HCT-116 [10]) was “Dose-dependent effect”, the inhibition [11] was “Active” and the inhibition [12] was “Active”. The inhibition [13] was “Active” and the “inhibition (INH)” value [5] was 83.2%.
Work on `COc1ccc(-c2oc3cc(O)c(OC)c(O)c3c(=O)c2O)cc1` [BETULETOL] yielded an Activity (HCT-116 [14]) of 86.8%, an Activity (HCT-116 [15]) of 69% and an Activity (HCT-116 [16]) of 90.3%. For the same compound, the Activity (HCT-116 [17]) was 96.8% and the “inhibition (INH)” value [5] was 46.7%.
For `O=C(O)/C=C/c1ccc(O)cc1` [COUMARIC ACID], the Ratio (HEK293 [1]) was 0.93 and the Activity (HCT-116 [2]) was 99.3%.
For `CC(C)=CCc1cc(/C=C/C(=O)O)ccc1O` [DRUPANIN], the Activity (HCT-116 [6]) was 146%, the Ratio (HEK293 [1]) was 0.36 and the Activity (HCT-116 [4]) was 127.1%. For the same compound, the Activity (HCT-116 [7]) was 101.2%, the Activity (HCT-116 [8]) was 105.8% and the IC50 [9] was 25.6 µM. The inhibition (HCT-116 [10]) was “Dose-dependent effect”, the inhibition [11] was “Active” and the inhibition [12] was “Active”. For the same compound, the inhibition [13] was “Active” and the “inhibition (INH)” value [5] was 84.3%.
`COc1ccc(-c2oc3cc(O)cc(O)c3c(=O)c2O)cc1` [KAEMPFERIDE] showed an Activity (HCT-116 [14]) of 173.3%, an Activity (HCT-116 [15]) of 102.5% and an Activity (HCT-116 [16]) of 87.6%. For the same compound, the Activity (HCT-116 [17]) was 79.9% and the “inhibition (INH)” value [5] was 39.5%.
In the case of `COC(=O)/C=C/c1ccc(OC)c(CC=C(C)C)c1` [PALICATIN B METHYL ETHER], the IC50 (HCT-116 [18]) is reported as 37.6 µM and the Ratio (HEK293 [19]) is reported as 1.17.
For `COC(=O)/C=C/c1ccc(O)c(CC=C(C)C)c1` [PLICATIN B], the IC50 (HCT-116 [18]) was 10.6 µM.
